According to ChEMBL document CHEMBL1127473, “Estrone sulfamates: potent inhibitors of estrone sulfatase with therapeutic potential” (J Med Chem, 1994):
The source made the active and inactive calls. The calls are words filed in the database; no cut-off is given here.

Key:
[1] = molecular target: T1, Steryl-sulfatase (Homo sapiens) (UniProt P08842); assay: Tested for inhibition of estrone sulfatase in MCF-7 breast cancer cells using 2 nM substrate concentration at 1 uM; assay type: cell-based; details: MCF7
T1 sequence (whole entry): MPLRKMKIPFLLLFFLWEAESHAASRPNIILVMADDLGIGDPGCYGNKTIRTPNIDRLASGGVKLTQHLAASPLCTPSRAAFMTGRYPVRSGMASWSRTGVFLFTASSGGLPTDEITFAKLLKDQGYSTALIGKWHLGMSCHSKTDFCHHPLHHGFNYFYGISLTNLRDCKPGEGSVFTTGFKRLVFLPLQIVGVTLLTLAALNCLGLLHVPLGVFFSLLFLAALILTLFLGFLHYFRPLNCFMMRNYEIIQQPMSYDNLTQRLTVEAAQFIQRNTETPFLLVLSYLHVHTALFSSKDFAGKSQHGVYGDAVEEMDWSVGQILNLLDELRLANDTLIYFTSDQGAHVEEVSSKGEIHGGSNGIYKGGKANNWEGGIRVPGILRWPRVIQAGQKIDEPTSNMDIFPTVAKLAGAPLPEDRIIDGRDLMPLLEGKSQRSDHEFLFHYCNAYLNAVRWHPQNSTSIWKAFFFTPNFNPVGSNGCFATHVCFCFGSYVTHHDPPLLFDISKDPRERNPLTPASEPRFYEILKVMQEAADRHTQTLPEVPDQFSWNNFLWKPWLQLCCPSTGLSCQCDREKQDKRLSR

[2] = molecular target: T1, Steryl-sulfatase (Homo sapiens); assay: Tested for inhibition of estrone sulfatase in MCF-7 breast cancer cells using 2 nM substrate concentration at 0.1 uM; assay type: cell-based; details: MCF7
Steryl-sulfatase = molecular target: T2, Steryl-sulfatase (Homo sapiens, UniProt P08842); assay: Tested for inhibition of estrone sulfatase in placental microsomal preparation (100000 g pellet) using substrate concentration of 20 uM; assay type: microsomes, Placenta
T2 sequence (P08842 whole entry): T1 sequence (whole entry)
Method in brief: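 Placental microsomal preparation (100 000-g pellet) assayed with saturating [3H]estrone sulfate substrate (20 μM); IC50 derived for sulfatase inhibition.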

[3] = molecular target: T1, Steryl-sulfatase (Homo sapiens); assay: Tested for inhibition of estrone sulfatase in MCF-7 breast cancer cells using 2 nM substrate concentration at 10 uM; assay type: cell-based; details: MCF7
[4] = molecular target: T1, Steryl-sulfatase (Homo sapiens); assay: Tested for inhibition of estrone sulfatase in MCF-7 breast cancer cells using 2 nM substrate concentration at 1 uM; NI=No inhibition; assay type: cell-based; details: MCF7
[5] = molecular target: T1, Steryl-sulfatase (Homo sapiens); assay: Tested for inhibition of estrone sulfatase in MCF-7 breast cancer cells using 2 nM substrate concentration at 10 uM; NI=No inhibition; assay type: cell-based; details: MCF7
[6] = molecular target: T1, Steryl-sulfatase (Homo sapiens); assay: Tested for enzyme activity recovered after 20h in MCF-7 breast cancer cells at 1 uM; details: MCF7
[7] = molecular target: T1, Steryl-sulfatase (Homo sapiens); details: MCF7; 1 uM

inhibition [1]	inhibition [3]	inhibition [4]	inhibition [5]	% activity recovered [6]	SMILES	inhibition [2]	IC50 (Steryl-sulfatase)	% activity recovered [7]
		inactive	inactive		CN(C)S(=O)(=O)Oc1ccc2c(c1)CCCC2			
	22%				CNS(=O)(=O)Oc1ccc2c(c1)CCCC2			
47%	97%				NS(=O)(=O)Oc1ccc2c(c1)CCCC2			
87%	90%			80%	CN(C)S(=O)(=O)Oc1ccc2c(c1)CCC1[C@@H]2CC[C@]2(C)C(=O)CC[C@@H]12 (single isomer, unassigned)	79%		
87%	93%			> 50%	CNS(=O)(=O)Oc1ccc2c(c1)CCC1[C@@H]2CC[C@]2(C)C(=O)CC[C@@H]12 (single isomer, unassigned)			

SMILES	inhibition [1]	inhibition [3]	inhibition [4]	inhibition [5]	% activity recovered [6]	inhibition [2]	IC50 (Steryl-sulfatase)	% activity recovered [7]
CSP(=O)(O)Oc1ccc2c(c1)CC[C@@H]1[C@@H]2CC[C@]2(C)C(=O)CC[C@@H]12	74%	96%				52%	43 µM	
C[C@]12CC[C@@H]3c4ccc(OS(N)(=O)=O)cc4CCC3[C@@H]1CCC2=O (single isomer, unassigned) [EMATE]	> 99%	> 99%				> 99%	0.08 µM	inactive
